This is an account of results in ChEMBL document CHEMBL3525946, “Species comparison of in vivo P-glycoprotein-mediated brain efflux using mdr1a-deficient rats and mice” (Drug Metab Dispos, 2012).

Usually fraction unbound stands for free concentration divided by total concentration. Read a low fraction unbound as extensive binding. For orientation: Kp means tissue or fluid exposure divided by exposure in the circulation.

Series [1] in a line: Percentage unbound in Crl:NMRI(Han) mouse plasma at 1 uM after 5 hrs by equilibrium dialysis method. It is filed as ADME, cell-free. In short, it runs like this: (§1)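 Equilibrium dialysis (12-14 kDa membrane) of plasma or brain homogenate from naïve male Sprague-Dawley rats or Crl:NMRI(Han) mice. Donor side spiked to 1 µM final; receiver phosphate buffer pH 7.4; 37°C for 5 h. Buffer phase quantified by LC-MS. Brain fu corrected for homogenate dilution to intact tissue. Mean of two independent determinations.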

The nature of series [2]: Percentage unbound in Sprague-Dawley rat plasma at 1 uM after 5 hrs by equilibrium dialysis method. It is filed as ADME, cell-free. In outline: as §1
On the technique in general: Equilibrium dialysis compares concentrations on both sides of a semipermeable membrane.

Series [3] is described as follows: Total drug level in mdr1a-deficient rat brain treated with venlafaxine at 9 mg/kg/day administered through continuous minipump treatment for 3 days by UPLC-MS analysis. The note with it: other: continuous minipump, read-out: Drug uptake. It is filed as ADME, organism-based. In outline:
(§2)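 Subcutaneous osmotic minipump infusion for 3 days to steady state, implanted under isoflurane (rats 10 µl/h, mice 1 µl/h). Mdr1a-deficient (SD-Abcb1a knockout rats; Crl:CF1-Abcb1a mutant mice) and wild-type animals, n=3-5 per group. After decapitation, EDTA plasma and whole brain (homogenized 1:4 in 70% acetonitrile) were precipitated with internal standard. Parent and metabolites quantified by UPLC-MS. Mean ± SEM.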

Series [4] in a line: Total drug level in wild type Crl:CF1 mouse brain expressing Abcb1a mutant treated with venlafaxine at 12 mg/kg/day administered through continuous minipump treatment for 3 days by UPLC-MS analysis. It is filed as ADME, organism-based. Particulars: other: continuous minipump, read-out: Drug uptake. In outline:
as §2

A short description of series [5]: Total drug level in wild type Sprague-Dawley rat brain expressing Abcb1a treated with venlafaxine at 9 mg/kg/day administered through continuous minipump treatment for 3 days by UPLC-MS analysis. It is filed as ADME, organism-based. The note with it: other: continuous minipump, read-out: Drug uptake. In outline:
as §2

Series [6] can be described thus: Total brain to plasma partition coefficient of the compound in wild type Crl:CF1 mouse expressing Abcb1a mutant treated with venlafaxine at 12 mg/kg/day administered through continuous minipump treatment for 3 days. Particulars: other: continuous minipump. It is filed as ADME, organism-based. In short, it runs like this:
(§3)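 Kp is total brain concentration divided by total plasma concentration at steady state. Measured after a 3-day subcutaneous osmotic minipump infusion in mdr1a-deficient or wild-type rats or mice, n=3-5. Concentrations determined by UPLC-MS in plasma and in whole-brain homogenate (70% acetonitrile). Mean ± SEM.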

A short description of series [7]: Total brain to plasma partition coefficient of the compound in mdr1a-deficient rat treated with venlafaxine at 9 mg/kg/day administered through continuous minipump treatment for 3 days. It is filed as ADME, organism-based. Particulars: brain and plasma, other: continuous minipump. In outline:
as §3

Series [8] can be described thus: Total brain to plasma partition coefficient of the compound in wild type Sprague-Dawley rat expressing Abcb1a treated with venlafaxine at 9 mg/kg/day administered through continuous minipump treatment for 3 days. It is filed as ADME, organism-based. Particulars: brain and plasma, other: continuous minipump. In short, it runs like this: as §3
Series [9] in a line: Unbound brain to plasma partition coefficient of the compound in mdr1a-deficient Sprague-Dawley rat treated with venlafaxine at 9 mg/kg/day administered through continuous minipump treatment for 3 days. It is filed as ADME, organism-based. The note with it: other: continuous minipump, read-out: K(p,uu,brain). In short, it runs like this: (§4)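 Kp,uu is (Cbrain,total × fu,brain)/(Cplasma,total × fu,plasma). Total concentrations were measured at steady state after a 3-day subcutaneous minipump infusion in knockout or wild-type animals. Species-matched free fractions came from 5 h, 37°C equilibrium dialysis at 1 µM in naïve plasma and brain homogenate.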

Series [10] can be described thus: Total drug level in mdr1a-deficient mouse brain treated with venlafaxine at 12 mg/kg/day administered through continuous minipump treatment for 3 days by UPLC-MS analysis. Particulars: other: continuous minipump, read-out: Drug uptake. It is filed as ADME, organism-based. In short, it runs like this: as §2
Series [11] in a line: Total plasma concentration in mdr1a-deficient rat treated with venlafaxine at 9 mg/kg/day administered through continuous minipump treatment for 3 days by UPLC-MS analysis. Particulars: other: continuous minipump. It is filed as ADME, organism-based. In outline: as §2
The nature of series [12]: Total plasma concentration in wild type Sprague-Dawley rat expressing Abcb1a treated with venlafaxine at 9 mg/kg/day administered through continuous minipump treatment for 3 days by UPLC-MS analysis. It is filed as ADME, organism-based. The note with it: other: continuous minipump. In outline: as §2
Series [13] can be described thus: Unbound brain to plasma partition coefficient of the compound in wild type Crl:CF1 mouse expressing Abcb1a mutant treated with venlafaxine at 12 mg/kg/day administered through continuous minipump treatment for 3 days. It is filed as ADME, organism-based. Particulars: other: continuous minipump, read-out: K(p,uu,brain). In outline:
as §4

The nature of series [14]: Total plasma concentration in wild type Crl:CF1 mouse expressing Abcb1a mutant treated with venlafaxine at 12 mg/kg/day administered through continuous minipump treatment for 3 days by UPLC-MS analysis. It is filed as ADME, organism-based. The note with it: other: continuous minipump. In outline: as §2
Series [15] in a line: Unbound brain to plasma partition coefficient of the compound in mdr1a-deficient mouse treated with venlafaxine at 12 mg/kg/day administered through continuous minipump treatment for 3 days. Particulars: other: continuous minipump, read-out: K(p,uu,brain). It is filed as ADME, organism-based. In outline:
as §4

The nature of series [16]: Total plasma concentration in mdr1a-deficient mouse treated with venlafaxine at 12 mg/kg/day administered through continuous minipump treatment for 3 days by UPLC-MS analysis. It is filed as ADME, organism-based. The note with it: other: continuous minipump. In outline:
as §2

A short description of series [17]: Unbound brain to plasma partition coefficient of the compound in wild type Sprague-Dawley rat expressing Abcb1a treated with venlafaxine at 9 mg/kg/day administered through continuous minipump treatment for 3 days. It is filed as ADME, organism-based. The note with it: other: continuous minipump, read-out: K(p,uu,brain). In outline: as §4
The nature of series [18]: Total brain to plasma partition coefficient of the compound in mdr1a-deficient mouse treated with venlafaxine at 12 mg/kg/day administered through continuous minipump treatment for 3 days. It is filed as ADME, organism-based. Particulars: other: continuous minipump. In short, it runs like this: as §3
Series [19] is described as follows: Percentage unbound in Crl:NMRI(Han) mouse brain at 1 uM after 5 hrs by equilibrium dialysis method. It is filed as ADME, tissue-based. In short, it runs like this:
as §1

Series [20] is described as follows: Percentage unbound in Sprague-Dawley rat brain at 1 uM after 5 hrs by equilibrium dialysis method. It is filed as ADME, tissue-based. In short, it runs like this:
as §1

Series [21] can be described thus: Total plasma concentration in wild type Crl:CF1 mouse expressing Abcb1a mutant at 6 mg/kg/day administered through continuous minipump treatment for 3 days by UPLC-MS analysis. It is filed as ADME, organism-based. Particulars: other: continuous minipump. In short, it runs like this:
as §2

Series [22] is described as follows: Total plasma concentration in wild type Sprague-Dawley rat expressing Abcb1a at 9 mg/kg/day administered through continuous minipump treatment for 3 days by UPLC-MS analysis. It is filed as ADME, organism-based. The note with it: other: continuous minipump. In outline:
(§5)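 Drug was infused subcutaneously by osmotic minipump for 3 days to steady state, at 1 µl/h in mice and 10 µl/h in rats, with doses derived from body weight and delivery rate. Animals were decapitated. Plasma came from EDTA trunk blood spun at 5000 g for 10 min at 4 °C. Whole brain was homogenised 1:4 in 70% acetonitrile and the supernatant kept. Samples were protein-precipitated with internal standard and analysed by UPLC. n=3-5, mean ± SEM.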

Series [23] is described as follows: Total drug level in mdr1a-deficient mouse brain at 6 mg/kg/day administered through continuous minipump treatment for 3 days by UPLC-MS analysis. It is filed as ADME, organism-based. The note with it: other: continuous minipump, read-out: Drug uptake. In short, it runs like this:
as §2

Series [24] in a line: Total plasma concentration in mdr1a-deficient mouse at 6 mg/kg/day administered through continuous minipump treatment for 3 days by UPLC-MS analysis. It is filed as ADME, organism-based. The note with it: other: continuous minipump. In outline: as §2
The nature of series [25]: Total drug level in wild type Sprague-Dawley rat brain expressing Abcb1a at 9 mg/kg/day administered through continuous minipump treatment for 3 days by UPLC-MS analysis. It is filed as ADME, organism-based. The note with it: other: continuous minipump, read-out: Drug uptake. In short, it runs like this: as §5
Series [26] is described as follows: Total drug level in wild type Crl:CF1 mouse brain expressing Abcb1a mutant at 6 mg/kg/day administered through continuous minipump treatment for 3 days by UPLC-MS analysis. It is filed as ADME, organism-based. The note with it: other: continuous minipump, read-out: Drug uptake. In short, it runs like this:
as §2

Series [27] can be described thus: Total plasma concentration in mdr1a-deficient rat at 9 mg/kg/day administered through continuous minipump treatment for 3 days by UPLC-MS analysis. It is filed as ADME, organism-based. Particulars: other: continuous minipump. In short, it runs like this:
as §5

Series [28] can be described thus: Total drug level in mdr1a-deficient rat brain at 9 mg/kg/day administered through continuous minipump treatment for 3 days by UPLC-MS analysis. The note with it: other: continuous minipump, read-out: Drug uptake. It is filed as ADME, organism-based. In short, it runs like this:
as §5

Molecules are shown by their SMILES.

For the compound `Cc1nc2n(c(=O)c1CCN1CCC(c3noc4cc(F)ccc34)CC1)CC(O)CC2` (centres undefined), the fraction unbound at 5 h, 1 µM was determined as 0.54 in series [1] and 0.2 in series [2].

As to `CNCC(c1ccc(OC)cc1)C1(O)CCCCC1` (centres undefined) [N-DESMETHYLVENLAFAXINE], the concentration at 72 h in series [3] turned out to be 79 ng/g; in [4], 25 ng/g; in series [5], 9.3 ng/g; in series [10] it was 77 ng/g; in series [11], 10 ng/mL; in [12], 6.8 ng/mL. Also, the figures for the concentration at 72 h in [14] and in series [16] were 17 ng/mL and 11 ng/mL, respectively. For the same compound, the fraction unbound at 5 h, 1 µM in [1] amounted to 0.8; in series [19], 0.16; in series [2], 0.32; in [20], 0.08. Besides, the concentration ratio (Kp) at 72 h in series [6] turned out to be 1.5; in series [7], 8.9; in series [8] it was 1.4; in series [18], 7. The Kp uu at 72 h in series [9] came out at 2; in series [13], 0.29; in series [15], 1.4; in series [17], 0.34.

Regarding `CN(C)CC(c1ccc(O)cc1)C1(O)CCCCC1` (centres undefined) [DESVENLAFAXINE], the concentration at 72 h in [3] turned out to be 33 ng/g; in [4], 10 ng/g; in [5], 4.4 ng/g; in series [10] it was 40 ng/g; in [11], 11 ng/mL; in [12] it was 4.5 ng/mL. Also, the concentration at 72 h in series [14] stood at 5.7 ng/mL; in series [16] it was 7.5 ng/mL. The fraction unbound at 5 h, 1 µM in series [1] was greater than 0.99; in series [19], 0.45; in series [2], 0.89; in series [20], 0.35. The Kp at 72 h in [6] came to 1.8; in [7] it was 3.3; in series [8], 1; in [18], 5.7. In addition, the Kp uu at 72 h in [9] was determined as 1.2; in [13] it was 0.8; in series [15], 2.4; in series [17], 0.38.

As to `Br.CN(C)CCCC1(c2ccc(F)cc2)OCc2cc(C#N)ccc21` (centres undefined) [CITALOPRAM HYDROBROMIDE], the fraction unbound at 5 h, 1 µM was 0.32 in [1], 0.035 in [19], 0.5 in series [2] and 0.031 in [20]. For the same compound, the concentration at 72 h in series [21] was 8.8 ng/mL; in series [22], 27 ng/mL; in [23] it was 361 ng/g; in series [24] it was 8.2 ng/mL; in series [25], 265 ng/g; in series [26], 191 ng/g. The figures for the concentration at 72 h in series [27] and in series [28] were 35 ng/mL and 1200 ng/g, respectively.
